# Experimental data: ChEMBL document CHEMBL5058577, “EUbOPEN Chemogenomics Library 2 (Multiplex)” (2022)
# System: Fibroblast
# Experiment: Multiplex assay against human fibroblast
# Format: toxicity, cell-based
# How it was run: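 With compound added, live cells were imaged on a CQ1 microscope at 37°C and 5% CO2; staining with Hoechst33342, BioTracker Green Microtubule Cytoskeleton Dye, MitoTracker Red and Annexin V Alexa Fluor 680 had been done at seeding. The CellPathfinder machine-learning gating scheme split cells into Hoechst high-intensity objects or normal cells, normal cells into healthy, pyknosed or fragmented nuclei, and pyknosed cells into mitotic or apoptotic. The tubulin, mitochondrial-mass and membrane-permeability phenotypes are per cents of healthy-nucleus cells.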
# [1] = 12 h, 1 µM, compound concentration 1 uM, replicate 1
# [2] = 12 h, 1 µM, compound concentration 1 uM, replicate 2
# [3] = 12 h, 10 µM, compound concentration 10 uM, replicate 1
# [4] = 12 h, 10 µM, compound concentration 10 uM, replicate 2
# [5] = 24 h, 1 µM, compound concentration 1 uM, replicate 1
# [6] = 24 h, 1 µM, compound concentration 1 uM, replicate 2
# [7] = 24 h, 10 µM, compound concentration 10 uM, replicate 1
# [8] = 24 h, 10 µM, compound concentration 10 uM, replicate 2
# [9] = 48 h, 1 µM, compound concentration 1 uM, replicate 1
# [10] = 48 h, 1 µM, compound concentration 1 uM, replicate 2
# [11] = 48 h, 10 µM, compound concentration 10 uM, replicate 1
# [12] = 48 h, 10 µM, compound concentration 10 uM, replicate 2
compound,measurement,setting,value
CSc1nc(NC2CCCC2)c([N+](=O)[O-])c(NC2CCCC2)n1 [GS-39783],Population Apoptotic (%),[1],50%
same,Population Fragmented Nuclei (%),[1],16%
same,Population Healthy Nuclei (%),[1],66%
same,Population Hoechst High Intensity Objects (%),[1],3%
same,Population Membrane Permeable-Phenotype (%),[1],2%
same,Population Mitochondria Different-Phenotype (%),[1],6%
same,Population Mitotic Cells (%),[1],50%
same,Population Normal (%),[1],96%
same,Population Pyknosed Nuclei (%),[1],16%
same,Population Tubulin-Different-Phenotype (%),[1],29%
same,Total Cell Count,[1],137
same,Population Apoptotic (%),[2],39%
same,Population Fragmented Nuclei (%),[2],28%
same,Population Healthy Nuclei (%),[2],46%
same,Population Hoechst High Intensity Objects (%),[2],5%
same,Population Membrane Permeable-Phenotype (%),[2],10%
same,Population Mitochondria Different-Phenotype (%),[2],10%
same,Population Mitotic Cells (%),[2],60%
same,Population Normal (%),[2],94%
same,Population Pyknosed Nuclei (%),[2],25%
same,Population Tubulin-Different-Phenotype (%),[2],57%
same,Total Cell Count,[2],135
same,Population Apoptotic (%),[3],54%
same,Population Fragmented Nuclei (%),[3],16%
same,Population Healthy Nuclei (%),[3],62%
same,Population Hoechst High Intensity Objects (%),[3],5%
same,Population Membrane Permeable-Phenotype (%),[3],0%
same,Population Mitochondria Different-Phenotype (%),[3],5%
same,Population Mitotic Cells (%),[3],45%
same,Population Normal (%),[3],94%
same,Population Pyknosed Nuclei (%),[3],21%
same,Population Tubulin-Different-Phenotype (%),[3],39%
same,Total Cell Count,[3],184
same,Population Apoptotic (%),[4],36%
same,Population Fragmented Nuclei (%),[4],25%
same,Population Healthy Nuclei (%),[4],52%
same,Population Hoechst High Intensity Objects (%),[4],6%
same,Population Membrane Permeable-Phenotype (%),[4],4%
same,Population Mitochondria Different-Phenotype (%),[4],16%
same,Population Mitotic Cells (%),[4],63%
same,Population Normal (%),[4],93%
same,Population Tubulin-Different-Phenotype (%),[4],70%
same,Total Cell Count,[4],165
same,Population Apoptotic (%),[5],30%
same,Population Fragmented Nuclei (%),[5],12%
same,Population Healthy Nuclei (%),[5],69%
same,Population Hoechst High Intensity Objects (%),[5],2%
same,Population Membrane Permeable-Phenotype (%),[5],3%
same,Population Mitochondria Different-Phenotype (%),[5],4%
same,Population Mitotic Cells (%),[5],69%
same,Population Normal (%),[5],97%
same,Population Pyknosed Nuclei (%),[5],17%
same,Population Tubulin-Different-Phenotype (%),[5],27%
same,Total Cell Count,[5],132
same,Population Apoptotic (%),[6],32%
same,Population Fragmented Nuclei (%),[6],31%
same,Population Healthy Nuclei (%),[6],44%
same,Population Membrane Permeable-Phenotype (%),[6],10%
same,Population Mitochondria Different-Phenotype (%),[6],12%
same,Population Mitotic Cells (%),[6],67%
same,Population Pyknosed Nuclei (%),[6],23%
same,Population Tubulin-Different-Phenotype (%),[6],60%
same,Total Cell Count,[6],133
same,Population Apoptotic (%),[7],58%
same,Population Fragmented Nuclei (%),[7],17%
same,Population Healthy Nuclei (%),[7],65%
same,Population Hoechst High Intensity Objects (%),[7],2%
same,Population Membrane Permeable-Phenotype (%),[7],0%
same,Population Mitochondria Different-Phenotype (%),[7],4%
same,Population Mitotic Cells (%),[7],41%
same,Population Normal (%),[7],97%
same,Population Pyknosed Nuclei (%),[7],17%
same,Population Tubulin-Different-Phenotype (%),[7],33%
same,Total Cell Count,[7],172
same,Population Apoptotic (%),[8],36%
same,Population Fragmented Nuclei (%),[8],25%
same,Population Healthy Nuclei (%),[8],52%
same,Population Hoechst High Intensity Objects (%),[8],7%
same,Population Membrane Permeable-Phenotype (%),[8],6%
same,Population Mitochondria Different-Phenotype (%),[8],10%
same,Population Mitotic Cells (%),[8],63%
same,Population Normal (%),[8],92%
same,Population Pyknosed Nuclei (%),[8],21%
same,Population Tubulin-Different-Phenotype (%),[8],57%
same,Total Cell Count,[8],164
same,Population Apoptotic (%),[9],70%
same,Population Fragmented Nuclei (%),[9],22%
same,Population Healthy Nuclei (%),[9],69%
same,Population Hoechst High Intensity Objects (%),[9],4%
same,Population Membrane Permeable-Phenotype (%),[9],1%
same,Population Mitochondria Different-Phenotype (%),[9],5%
same,Population Mitotic Cells (%),[9],30%
same,Population Normal (%),[9],95%
same,Population Pyknosed Nuclei (%),[9],7%
same,Population Tubulin-Different-Phenotype (%),[9],29%
same,Total Cell Count,[9],134
same,Population Apoptotic (%),[10],33%
same,Population Fragmented Nuclei (%),[10],41%
same,Population Healthy Nuclei (%),[10],44%
same,Population Hoechst High Intensity Objects (%),[10],3%
same,Population Membrane Permeable-Phenotype (%),[10],23%
same,Population Mitochondria Different-Phenotype (%),[10],14%
same,Population Mitotic Cells (%),[10],66%
same,Population Normal (%),[10],96%
same,Population Pyknosed Nuclei (%),[10],14%
same,Population Tubulin-Different-Phenotype (%),[10],60%
same,Total Cell Count,[10],129
same,Population Apoptotic (%),[11],66%
same,Population Fragmented Nuclei (%),[11],19%
same,Population Healthy Nuclei (%),[11],65%
same,Population Hoechst High Intensity Objects (%),[11],2%
same,Population Membrane Permeable-Phenotype (%),[11],1%
same,Population Mitochondria Different-Phenotype (%),[11],5%
same,Population Mitotic Cells (%),[11],33%
same,Population Normal (%),[11],97%
same,Population Pyknosed Nuclei (%),[11],14%
same,Population Tubulin-Different-Phenotype (%),[11],41%
same,Total Cell Count,[11],168
same,Population Apoptotic (%),[12],60%
same,Population Fragmented Nuclei (%),[12],40%
same,Population Healthy Nuclei (%),[12],46%
same,Population Hoechst High Intensity Objects (%),[12],6%
same,Population Membrane Permeable-Phenotype (%),[12],6%
same,Population Mitochondria Different-Phenotype (%),[12],7%
same,Population Mitotic Cells (%),[12],40%
same,Population Normal (%),[12],93%
same,Population Pyknosed Nuclei (%),[12],13%
same,Population Tubulin-Different-Phenotype (%),[12],60%
same,Total Cell Count,[12],193
